Our source for the Ki values is PMC3923374 (Analytical biochemistry, 2013).

The target in one test is sigma-1 receptor (Cavia porcellus, UniProt Q60492). The test is described as follows: radioligand competition with [3H]. Type of test: binding. The conditions noted are these: read-out: Ki for sigma-1 receptors.
For a further test, the target named is T1, sigma-2 receptor (Rattus norvegicus, UniProt Q5U3Y7).
T1 sequence (Q5U3Y7 1-176): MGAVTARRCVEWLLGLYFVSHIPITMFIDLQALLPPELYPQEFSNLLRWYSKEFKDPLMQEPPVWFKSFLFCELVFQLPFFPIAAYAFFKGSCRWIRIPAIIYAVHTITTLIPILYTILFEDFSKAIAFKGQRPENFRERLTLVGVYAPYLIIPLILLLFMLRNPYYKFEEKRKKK
The test is described as follows: radioligand competition with [3H]RHM-1 in rat liver membranes. Type of test: binding. Particulars: read-out: Ki for sigma-2 receptors. The procedure, abridged:
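Rat liver membrane homogenate (~300 μg protein) in 50 mM Tris-HCl, pH 8.0, incubated 60 min at 25°C with 1 nM [³H]RHM-1 (80 Ci/mmol) and test compound at 0.1 nM–10 μM. Stopped with cold 10 mM Tris-HCl/150 mM NaCl, pH 7.4, filtered onto glass-fiber filters presoaked 1 h in 50 mM Tris-HCl, washed three times ice-cold, scintillation counted. Nonspecific binding: 10 μM haloperidol.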

Sequence of sigma-1 receptor (Q60492 whole entry): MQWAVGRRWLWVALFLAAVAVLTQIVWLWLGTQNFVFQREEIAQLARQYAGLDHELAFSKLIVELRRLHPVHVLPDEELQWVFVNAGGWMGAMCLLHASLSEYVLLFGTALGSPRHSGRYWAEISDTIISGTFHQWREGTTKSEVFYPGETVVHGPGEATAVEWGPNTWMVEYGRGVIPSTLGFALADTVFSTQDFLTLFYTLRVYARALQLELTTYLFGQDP

Consider `O[C@@H](CN1[C@@H]2CC[C@H]1CC(c1ccccc1)C2)c1cccc(Br)c1` (some centres unmarked) [RHM-138], for which the results for the inhibition constant Ki on sigma-1 receptor and on sigma-2 receptor were 544 nM and 12.3 nM, respectively.
